From PubChem BioAssay
An excerpt weighted towards active compounds, which were near 1.8% of everything screened.
MT1-MMP act inh = MT1-MMP (human) activation inhibition. P50281. HT1080 RFP-PRO-GFP cells, GFP/RFP ratio fluorescence, overnight; percent of plate control window, DMSO zero. GFP/RFP ratio change, % at 20 µM. hit rate 0.061% among 360,000;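 active = GFP/RFP ratio change of at least 30% with cell ATP level not reduced by more than half and red fluorescence within 50% of control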
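Read-out: GFP/RFP fluorescence ratio; Test system: RFP-PRO-GFP reporter HT1080 cells; Compound dosing: single-point 20 µM compound, 1% DMSO; Times: overnight compound exposure at 37 °C.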
Ecoli rRNA inh = selective bacterial rRNA inhibition in E. coli. E. coli WT GFP vs humanized-ribosome RFP mutants, fluorescence, 24 h; stronger effect = lower value; DMSO median 0, no signal -100. GFP signal change (wild-type ribosome), % (test concentration not listed). hit rate 1.6% among 350,000;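 active = significant combined selectivity score with lowered wild-type GFP, culture density cut under 30%, mutant RFP and density less affected; inactive = any of these conditions unmet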
iPSC survival up = increases survival of single human iPS cells; hiPSC single-cell survival, ATPlite luminescence; 100% = ROCK inhibitor wells, 0% = DMSO; survival enhancement, % at 20 µM; hit rate 0.044% among 360,000; in the data active = survival enhancement above about 18%;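 also: cells exposed to compounds for 16 hours before the ATP read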
Cneo AK release = causes C. neoformans cell lysis; AID 651654; hit rate 0.2% among 360,000; adenylate kinase release luminescence, 4 h; normalised: neutral wells 0, clomiphene wells 100; lysis activity, % at 15 µM;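 active = mean lysis activity across replicates of at least 80%, whatever share of replicates individually reach that level; inactive = mean lysis activity below 80%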
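Test system: log-phase Cryptococcus neoformans yeast cells. Input: 5 × 10^6 yeast cells/mL. Medium: fresh YPD growth medium. Doses: single dose. Incubation: static 4 h at 37 °C with compound, 1 h detection. Measured by: luminescent adenylate kinase detection reagent. Read-out: signal increase indicating cell lysis. Benchmarks: Clomiphene.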
SKN-1 inh = inhibitors of C. elegans SKN-1. C. elegans VP596 Pgst-4::GFP/RFP ratio, acrylamide-induced, 24 h. inhibition, % at 21.8 µM. hit rate 0.49% among 360,000. AID 624304;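 active = interference check ratio from 0.5 to 1.5 plus GFP to RFP signal ratio inhibition reaching or exceeding a fixed threshold, cut at about 30% in these data, passing the limit was not always enough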
DAGLB inhibitor = diacylglycerol lipase beta (human) inhibition. Q8NCG7. HEK293T DAGLB membrane lysate, EnzChek fluorogenic substrate. inhibition, % at 5.17 µM. hit rate 0.059% among 340,000; in the data active = inhibition above about 34%;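 also: 0% = enzyme with vehicle and 100% = wells lacking enzyme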
Target sequence (Q8NCG7 whole entry, looked up): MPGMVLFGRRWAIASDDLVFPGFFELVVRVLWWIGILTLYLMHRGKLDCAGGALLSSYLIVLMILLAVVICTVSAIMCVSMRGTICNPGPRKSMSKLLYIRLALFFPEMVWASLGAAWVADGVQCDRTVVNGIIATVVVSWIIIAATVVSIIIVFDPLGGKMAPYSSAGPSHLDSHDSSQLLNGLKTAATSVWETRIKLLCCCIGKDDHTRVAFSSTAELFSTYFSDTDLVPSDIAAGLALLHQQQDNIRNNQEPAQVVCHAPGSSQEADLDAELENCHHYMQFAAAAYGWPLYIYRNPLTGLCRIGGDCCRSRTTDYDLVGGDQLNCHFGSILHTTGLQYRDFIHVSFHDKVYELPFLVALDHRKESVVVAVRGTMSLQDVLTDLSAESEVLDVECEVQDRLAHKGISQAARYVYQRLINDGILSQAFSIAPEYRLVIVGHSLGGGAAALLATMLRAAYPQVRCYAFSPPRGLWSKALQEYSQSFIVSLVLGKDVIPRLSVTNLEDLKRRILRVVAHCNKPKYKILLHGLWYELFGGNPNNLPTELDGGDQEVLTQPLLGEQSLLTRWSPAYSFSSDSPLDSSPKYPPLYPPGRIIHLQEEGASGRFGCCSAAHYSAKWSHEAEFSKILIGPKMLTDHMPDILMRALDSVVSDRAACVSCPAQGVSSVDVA
AID977621 = growth inhibition of wild-type GFP E. coli, dose response, H69 mutant RFP, cherry-pick; shares compounds with Ecoli rRNA inh; E. coli wild-type GFP strain growth, fluorescence, 24 h; activity change, negative = inhibition at 50 µM; 1,900 tested, under 10 active; AID 977621;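 active = Wild-type ribosome reporter drop at least double the humanized mutant ribosome reporter drop, growth loss under a set limit; inconclusive = no clear call, values can overlap the other calls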;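 also: wild-type GFP and H69 mutant RFP strains grown together 50/50 in each well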
AID977628 = growth of wild-type and h24-humanized E. coli strains – h24 mutant RFP vs wild-type GFP, cherry-pick, dose response; shares compounds with Ecoli rRNA inh; 1,900 tested, under 10 active; E. coli WT GFP strain growth, fluorescence, 24 h; activity change, negative = inhibition at 50 µM; AID 977628;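 active = compound lowering the normal-ribosome reporter at least twice as much as the humanized-ribosome reporter, growth loss under a set limit; inconclusive = no clear call, values can overlap the other calls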;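 also: wild-type GFP and h24 humanized RFP strains co-cultured 1 to 1 per well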
Starred values were filed as active, the others as inactive; ? = inconclusive; / = not tested or not shown.

SMILES	MT1-MMP act inh	Ecoli rRNA inh	iPSC survival up	Cneo AK release	SKN-1 inh	DAGLB inhibitor	AID977621	AID977628
O=C(Nc1cccc(F)c1)N1C[C@@H]2[C@H](c3ccccc31)[C@H](CO)N2C(=O)Cc1ccccn1	/	-18*	/	18	/	/	5.9	-0.73
COc1ccc(CN(C)C[C@@H]2Oc3ccc(NC(=O)CCCN(C)C)cc3C(=O)N([C@H](C)CO)C[C@H]2C)cc1	/	3	/	-1	/	/	/	/
C/C=C/c1ccc2c(c1)[C@@H]1[C@@H](CCN1S(=O)(=O)c1ccccc1OC)[C@H](CO)N2C	/	-21*	/	/	/	/	/	?
CNC[C@@H]1Oc2ccc(NC(=O)Nc3ccccc3)cc2C(=O)N([C@H](C)CO)C[C@@H]1C	/	2	/	-2	/	/	/	/
COc1cccc(NC(=O)COC(=O)Cc2ccc(Br)cc2)c1	0	-15*	-1	/	3	-2	?	-7.4
CCOC(=O)c1c(C)[nH]c(C)c1S(=O)(=O)NCCN1CCN(c2ccccc2F)CC1	0	-16*	1	0	-16	2	-6.3	-16
COc1ccc(-c2ccccc2)cc1NC(=O)c1ccncc1	0	-31*	0	/	-11	-2	-21	/
Cc1noc(C)c1NC(=O)Nc1cccc2c1O[C@@H](CN(C)S(=O)(=O)c1cn(C)cn1)[C@H](C)CN([C@@H](C)CO)C2=O	/	-4	/	0	/	/	/	/
Cc1cnccc1CN(C)Cc1cn(C)nc1-c1ccc(Oc2ccccc2)cc1	-8	-57	-2	/	0	-3	/	/
Clc1cc(Cl)c2nc(N3CCCCC3)sc2c1	3	/	-1	-13	9	-15	/	/
O=C(Nc1ccc(S(=O)(=O)N2CCCC2)cc1)c1ccc([N+](=O)[O-])o1	7	0	-3	-1	0	4	/	/
COc1cccc(NC(=O)COC(=O)Cc2ccc(Cl)cc2)c1	4	-36*	2	3	-1	-4	-9.5	/
Cc1c(C(=O)NCCCN2CCCC2=O)oc2ccc(S(=O)(=O)N3CCOCC3)cc12	5	/	1	-1	-8	2	/	/
CCCC#Cc1cnc2c(c1)C(=O)N([C@H](C)CO)C[C@H](C)[C@H](CN(C)C(=O)Nc1ccccc1OC)O2	/	-1	/	-1	/	/	/	/
COc1ccc([C@H]2C/C=C\C[C@H](c3cccc(Cl)c3)NC(=O)[C@@H](c3ccccc3)CC(=O)N2)c(OC)c1	/	4	/	/	/	/	/	/
O=C(NC1CCCC1)[C@@H]1[C@@H](CO)[C@@H]2Cn3c(ccc(-c4cccnc4)c3=O)[C@H]1N2CC1CC1	/	-2	/	0	/	/	/	/
O=C(Nc1ccn(Cc2ccc(Cl)cc2)n1)c1ccccc1	-1	-24*	0	-2	4	-3	-1.2	-9.7
CCC(c1ccc(O)cc1)C(CC)c1ccc(O)cc1 (stereo not drawn)	-6	-60	2	-2	7	1	/	/
CC(C)Oc1nc(-c2ccccc2Cl)nc2ccccc12	1	-18*	0	/	10	-5	/	-11
CN1[C@@H]2CN(S(C)(=O)=O)C[C@H]1C2c1ccc(-c2ccc(F)cc2)cc1 (stereo partly drawn)	/	-4	/	/	/	/	/	/
Cc1ccccc1S(=O)(=O)N1C[C@@H](O)COC[C@H]2O[C@@H](CC(=O)N3CCC(Cc4ccccc4)CC3)CC[C@@H]21	/	-9	/	-1	/	/	/	/
O=C(c1ccccc1)N1C[C@@H]2[C@H](c3ccccc31)[C@H](CO)N2C(=O)CN1CCOCC1	/	-2	/	-1	/	/	/	/
COCC(=O)N(C)C[C@@H]1Oc2cc(C#Cc3ccccc3)ccc2S(=O)(=O)N([C@@H](C)CO)C[C@H]1C	/	-2	/	55	/	/	/	/
[O-]/[N+](=C/c1ccco1)c1ccccc1	-1	1	0	-2	3	0	/	/
CC(C)[C@@H]1C(=O)N[C@H](c2ccccc2)CC=CC[C@@H](C)Oc2ccccc2C(=O)N1C (mixture of isomers)	/	0	/	/	/	/	/	/
SMILES	MT1-MMP act inh	Ecoli rRNA inh	iPSC survival up	Cneo AK release	SKN-1 inh	DAGLB inhibitor	AID977621	AID977628
CN1C(=O)c2cc(NC(=O)c3ccc(F)c(F)c3)ccc2OC[C@H]2O[C@@H](CC(=O)O)CC[C@H]21	/	-4	/	0	/	/	/	/
COC(=O)C1=C(N)Oc2cc(C)n(C)c(=O)c2C1c1ccc(Cl)c(Cl)c1 (stereo not drawn)	6	/	-2	4	13	-1	/	/
OCCC1CN(Cc2cnc(-c3ccc(Cl)cc3)nc2)CCN1C1CCCCC1 (stereo not drawn)	1	-18*	0	/	-4	-2	-2.9	-5.5
c1ccc(-c2nc(-c3cccnc3)cs2)cc1	0	-24*	0	-3	22	-4	?	/
O=C(O)CCN(Cc1ccccc1)S(=O)(=O)c1ccc(Cl)cc1F	-2	-20*	0	/	13	0	-5.9	?
COC(=O)C1=C(C)N=c2s/c(=C/c3ccoc3)c(=O)n2C1c1ccccc1 (stereo not drawn)	-13	/	5	2	6	0	/	/
Cc1onc(-c2ccccc2Cl)c1C(=O)N1CCN(Cc2ccc3c(c2)OCO3)CC1	1	-20*	0	-1	3	2	7.1	-9.4
O=C1C(Cl)=C(NCCCO)C(=O)c2ccccc21	8	/	-2	3	4	1	/	/
COc1cccc(C(=O)c2c[nH]c(C(=O)NCc3cccnc3)c2)c1	4	-29*	0	/	-11	0	/	-10
CC(=O)N1c2c(cc(Br)cc2S(=O)(=O)N2CCCCC2)CC1C (stereo not drawn)	3	-19*	-1	0	8	-2	/	-6.5
Cc1ccc(-c2n[nH]c(S(C)(=O)=O)c2C#N)cc1	-1	-21*	-1	/	2	1	-20	?
COc1ccc2c3c([nH]c2c1)[C@H](CO)N(S(C)(=O)=O)CC31CCN(C(=O)Nc2ccccc2)CC1	/	-5	/	/	/	/	/	/
CCCN1[C@@H]2c3ccc(-c4cccnc4)c(=O)n3C[C@H]1[C@H](CO)[C@H]2C(=O)NC1CCCC1	/	4	/	/	/	/	/	/
COc1ccc(N=C2S/C(=C\c3ccc(OCC(=O)O)cc3)C(=O)N2CCc2c[nH]c3ccccc23)cc1	-8	-3	-1	/	2	10	/	/
C[C@@H]1CCCCO[C@H](CN(C)CC2CCCCC2)[C@@H](C)CN([C@@H](C)CO)C(=O)c2cc(NS(=O)(=O)c3cn(C)cn3)ccc2O1	/	0	/	-1	/	/	/	/
